Assay outcomes as filed in PubChem.
MEKK2wt PB1 HTS – raises or lowers MEK5 binding to wildtype human MEKK2 PB1 domain; Q9Y2U5; bead flow cytometry, Alexa488-MEK5 binding to MEKK2 WT; actives lie on both sides; binding response (% of control), % at 10 µM; 290,000 tested, 1.1% active; AID 1531; in the data active means binding response below about 67% or above about 130%
IMP-1 inhibitor – inhibitors of Pseudomonas aeruginosa IMP-1 metallo-beta-lactamase; purified IMP-1, nitrocefin hydrolysis, epi-absorbance fluorescence; inhibition, % at 5.6 µM; 290,000 tested, 0.45% active; AID 1556;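 active means inhibition above the mean plus 3 SD of all compounds in the same screening run, cut at about 4.5% in these data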
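System: purified IMP-1; amount: IMP-1 0.2 nM before substrate addition; compound: single dose, 5.6 µM; times: 25 °C, 15 min preincubation, 25 min reaction; signal: Epi-absorbance via hydrolysed-nitrocefin quenching of white-plate fluorescence, 480/530 nm, EDTA stop; benchmarks: DMSO with and without IMP-1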
VIM-2 inhibitor – blocks Pseudomonas aeruginosa VIM-2 metallo-beta-lactamase. AID 1527. 290,000 tested, 0.89% active. purified VIM-2, nitrocefin hydrolysis, epi-absorbance fluorescence. inhibition, % at 5.6 µM;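 active means inhibition above the mean of all tested compounds plus 3 SD, cutoff set per screening run, cut at about 7.5% in these data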;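 further: red hydrolysis product quenches plate fluorescence so inhibitors raise well fluorescence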
MEKK3 PB1 HTS – modulators (inhibitors or enhancers) of MEK5 binding to human MEKK3 PB1 domain | bead-based flow cytometry, Alexa488-MEK5 binding to MEKK3; actives lie on both sides; 0 = blocked by unlabeled MEK5, 100 = vehicle | binding response (% of control), % at 10 µM | 290,000 tested, 1.4% active | AID 1529;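 active means binding response more than 3 SD above or below the average of its plate-row segment, actives on both sides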;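 further: Alexa488 bead fluorescence after subtracting the streptavidin-only scavenger bead signal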
MEKK2mut PB1 HTS – signal of MEK5 binding to mutant human MEKK2 PB1 domain; percent response, % at 10 µM; AID 1530; bead flow cytometry, Alexa488-MEK5 binding to MEKK2 mutant; 290,000 tested, 0.35% active; in the data active means percent response above about 24%, passing the limit was not always enough
MEKK2wt confirm – raises or lowers MEK5 binding to wildtype human MEKK2, retest; AID 1892; binding response (% of control), % at 10 µM; shares compounds with MEKK3 PB1 HTS; bead flow cytometry, Alexa488-MEK5 binding to MEKK2 WT; actives lie on both sides; 5,900 tested, 2.4% active; in the data active means binding response below about 16% or above about 210%; inactive means in between
MEKK2mut-MEK5 – signal of MEK5 binding to mutant human MEKK2, retest; percent response, % at 10 µM; 5,900 tested, 2% active; shares compounds with MEKK3 PB1 HTS; bead flow cytometry, Alexa488-MEK5 binding to MEKK2 mutant; in the data active means percent response mostly above about 71%, no sharp cut-off; inactive means mostly below about 38%;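 further: higher means compound restores mutant binding toward wildtype level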
MEKK3 confirm – MEKK3-MEK5 PB1 inhibition, single concentration confirmation; AID 1894; shares compounds with MEKK3 PB1 HTS; bead flow cytometry, Alexa488-MEK5 binding to MEKK3; hits give low values; 5,900 tested, 1.8% active; binding response (% of control), % at 10 µM;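 active means binding response below 72% of control, or above a set upper limit, though filed actives all read lower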
Hits are given with their value; . = inactive; / = not tested or not shown; [ ] = dose if it differs, or a comment. In the library only some 3.4% were active in any assay of this set; here they are far more common.

SMILES	MEKK2wt PB1 HTS	IMP-1 inhibitor	VIM-2 inhibitor	MEKK3 PB1 HTS	MEKK2mut PB1 HTS	MEKK2wt confirm	MEKK2mut-MEK5	MEKK3 confirm
O=C(/C=C/c1ccc(Cl)cc1)Nc1ccc(CN2CCOCC2)cc1	140	.	.	.	.	.	.	.
CN(C1CCCCC1)S(=O)(=O)c1ccc(S(=O)(=O)N2CCN(C(=O)c3ccccc3F)CC2)cc1	.	.	.	144	.	.	.	.
CSC1=C(C#N)C(c2cccc(Br)c2)CC(=O)N1 (configuration not stated)	.	.	.	.	.	/	/	/
CN(C)CCOC(=O)NC12CC3CC(CC(C3)C1)C2	.	.	.	.	.	/	/	/
CC[n+]1c(/C=C/c2c[nH]c3ccccc23)ccc2cc(C)ccc21	/	.	.	.	119	.	.	.
CCn1c(SCC(=O)N/N=C/c2cc(OC)c(O)c(OC)c2)nc2ccccc21	.	.	.	.	.	/	/	/
CC(=O)Nc1ccc(S(=O)(=O)N2CCN(c3cc(C)nc4ccccc34)CC2)cc1	.	.	.	.	.	/	/	/
CN(c1ccc(F)cc1)S(=O)(=O)c1ccc(Cl)c(C(=O)Nc2ccc3c(c2)CCC3)c1	.	.	.	134	.	.	.	.
Cc1nn(CCC(=O)NNC(=S)Nc2ccc(F)cc2)c(C)c1Br	.	.	.	129	.	.	.	.
CN(C)CCCN(C(=O)c1ccc(S(=O)(=O)N2CCCCCC2)cc1)c1nc2ccc(F)cc2s1	158	.	.	.	.	.	.	.
Cn1c(=O)[nH]c(=O)c2c1nc(Br)n2CCSc1ncccn1	.	.	.	.	.	/	/	/
CN(C)c1ccc(NS(=O)(=O)c2ccc(Cl)cc2)cc1	.	.	.	135.0	.	.	.	.
O=C(CSc1nnc(Cc2cccs2)n1-c1ccccc1)NC1CCCCC1	.	.	.	.	.	/	/	/
CCCCSCCCNC(=O)C1CCC(CNS(=O)(=O)c2ccccc2)CC1 (configuration not stated)	.	.	.	.	.	/	/	/
O=C(N=Nc1c(O)[nH]c2ccc(Br)cc12)c1cc(-c2cccs2)nc2ccccc12	.	.	.	.	.	/	/	/
Cc1cccc(C(=O)N2CCN(c3ncnc4c3cnn4-c3ccccc3)CC2)c1	.	.	.	.	24	.	.	.
O=C(CCN1C(=O)/C(=C/c2ccccc2)SC1=S)NCCCN1CCOCC1	.	.	.	.	.	/	/	/
CCO/N=C(/c1nonc1N)N1CCN(c2ccc([N+](=O)[O-])cc2)CC1	.	.	.	129	.	.	.	.
Oc1ccc(/C=N/Nc2nccnc2Cl)cc1	.	.	.	126	.	.	.	.
O=C(O)c1ccc(Cn2cc(C(F)(F)F)ccc2=O)cc1	.	.	.	37.0[inhibitor]	.	.	.	.
CCOP(=O)(OCC)C(Nc1ccccn1)c1ccc(F)cc1 (configuration not stated)	.	.	.	.	.	/	/	/
O=C(O)CC1(CC(=O)Nc2cc(F)ccc2Cl)CCCCC1	.	.	.	134	.	.	.	.
Clc1ccc(C2=CSC3=NCCN23)cc1Cl	.	.	.	.	.	/	/	/
CCN(c1cccc(C)c1)S(=O)(=O)c1ccc2c(c1)CCN2C(C)=O	-1.0[inhibitor]	.	.	1.0[inhibitor]	.	.	.	.
CCOP(=O)(OCC)C(Nc1ccccn1)c1ccccc1 (configuration not stated)	.	.	.	135	.	.	.	.
Cc1nn(Cc2ccccc2)c(C)c1NC(=O)CSc1n[nH]c(C)c1[N+](=O)[O-]	.	.	.	134.0	.	.	.	.
